Results from different studies.
Each line is one published result; the experiments were not run side by side.
EGFR G719C: Epidermal growth factor receptor (EGFR, Homo sapiens, UniProt P00533, G719C)
EGFR T790M: Epidermal growth factor receptor (EGFR, Homo sapiens, UniProt P00533, T790M)
EGFR: Epidermal growth factor receptor (EGFR, Homo sapiens, UniProt P00533)
EGFR del752-759: Epidermal growth factor receptor (EGFR, Homo sapiens, UniProt P00533, del752-759)

Compound	target	test	setting	measurement	result
CO[C@@H]1[C@H](N(C)C(=O)c2ccccc2)C[C@H]2O[C@]1(C)n1c3ccccc3c3c4c(c5c6ccccc6n2c5c31)C(=O)NC4	EGFR G719C	enzyme activity, inhibitor	1 µM	inhibition	17%
COc1ccc2oc(-c3ccc4nc(N)oc4c3)c/c(=N\c3ccccc3NC(=O)CCN)c2c1	EGFR T790M	cell-free assay	1 µM	remaining signal	99%
N#Cc1ccc(NC(=O)Nc2ccccc2)cc1	EGFR	cell-free assay, competition with immobilised ligand	25 µM	remaining binding	87%
CS(=O)(=NC#N)c1ccccc1Nc1nc(Nc2ccnc(CO)c2)ncc1Cl (centres unmarked)	EGFR	enzyme activity, inhibitor, radiometric	1 µM	remaining activity	99.4%
CCCCC(=O)Nc1ccc(-c2ccc3ncn(CCC)c(=O)c3c2)cn1	EGFR T790M	binding, competition with immobilised ligand	0.5 µM	remaining binding	100%
CC#CC(=O)N1CCC[C@H]1c1nc(-c2ccc(C(=O)Nc3ccccn3)cc2)c2c(N)nccn12	Epidermal growth factor receptor (EGFR, Homo sapiens, UniProt P00533, L858R/T790M)	enzyme activity, inhibitor	1 µM	inhibition	2%
CN1CCN(C(=O)c2ccc(NC(=O)Nc3ccc(N(C)c4ccnc(Nc5ccc(CS(C)(=O)=O)cc5)n4)cc3)cc2)CC1	EGFR del752-759	binding	1 µM	remaining binding	100%
C1=C/COCc2cc(ccc2OCCN2CCCC2)Nc2nccc(n2)-c2cccc(c2)COC/1	EGFR G719C	binding	0.1 µM	remaining binding	75%
C[C@H]1CC[C@H](n2c3cnccc3c3cnc(Nc4ccc5c(n4)CCN(C(=O)CO)C5)nc32)CC1	Epidermal growth factor receptor (EGFR, Homo sapiens, UniProt P00533, del746-750)	cell-free assay	1 µM	remaining signal	84%
C=CC(=O)N1CCC([C@@H]2CCNc3c(C(N)=O)c(-c4ccc(Oc5ccccc5)cc4)nn32)CC1	EGFR G719C	cell-free assay	1 µM	inhibition	92%
COc1ccc2[nH]c3c4[nH]c5ccc(OC)cc5c4c4c(c3c2c1)C(=O)NC4=O	EGFR del752-759	binding	1 µM	remaining binding	68%
C#Cc1cnc(Nc2ccnc(CO)c2)nc1Nc1ccccc1S(C)(=O)=NC#N (centres unmarked)	Epidermal growth factor receptor (EGFR, Homo sapiens, UniProt P00533, L858R)	cell-free assay	1 µM	remaining signal	63%
Cc1ccc(NC(=O)c2ccnc(C(F)(F)F)c2)cc1-c1cc(OCCO)nc(N2CCOCC2)c1	EGFR G719C	binding	1 µM	remaining binding	97%
CS(=O)(=NC#N)c1ccccc1Nc1nc(Nc2ccc(CO)nc2)ncc1Cl (centres unmarked)	EGFR	enzyme activity, inhibitor, radiometric	1 µM	remaining activity	98.3%
